These results are taken from PubChem BioAssay.

Calls of active or inactive are those of the source.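 Rule for the calls, unless noted: active = duplicate-averaged activation above buffer control mean plus 5 SD of those controls; inactive = the rest.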

Experiment [1] in a line: thallium flux activation in parental CHO cells, counter-screen for KCNQ1 potentiator project (AID 493006). The following applies: parental CHO-K1 cells, FluxOR thallium flux, at 10 µM; active compounds read high. An outline of the steps:
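Test system: parental CHO-K1 cells, FluxOR dye-loaded / Probe or stimulus: potassium plus thallium depolarizing stimulus, 5x stock 12.5 mM K2SO4, Tl2SO4 / Timing: overnight 37 °C plating, 90 min dye, 20 min dark compound / Measured by: kinetic thallium-flux fluorescence / Read-out: max-minus-min fluorescence over baseline, percent of buffer-to-R-L3 span / Benchmarks: buffer and R-L3 controls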
(In general: Counterscreens check selectivity or assay interference.)

Experiment [2] addresses Potassium voltage-gated channel subfamily KQT member 1 (Homo sapiens) (UniProt P51787). In words: KCNQ1 potassium channel potentiators, confirmation, FluxOR thallium flux, CHO cells, duplicates (AID 493007;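 active = potentiation averaged over duplicate wells exceeding buffer-only control mean by more than 3 SD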;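 for outcome: cells depolarized by a potassium plus thallium sulfate stimulus after compound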;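 for potentiation: 0% = buffer-only wells and 100% = R-L3 activator control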). The following applies: KCNQ1 cell line, FluxOR thallium flux fluorescence, at 10 µM; active compounds read high, % of reference activator effect, buffer zero. An outline of the steps: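 Assay system: CHO cells carrying KCNQ1 | Controls: Buffer and R-L3 controls | Schedule: FluxOR dye loading 90 min, compound exposure 20 min, room temperature | Read-out: Baseline-normalized fluorescence change, percent of buffer-to-R-L3 range | Replicates: Each compound tested in duplicate | Technique: Kinetic thallium influx fluorescence with FluxOR dye, 10 s baseline, 110 s post-stimulus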

Experiment [3] has as its target Potassium voltage-gated channel subfamily KQT member 2 (Rattus norvegicus) (UniProt O88943). In words: rat KCNQ2 channel potentiation, selectivity assay for KCNQ1 potentiator project, KCNQ2-CHO-K1 cells (AID 493009;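 active = mean duplicate potentiation above the buffer control mean plus 5 SD of buffer wells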;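 note: assay conditions were tuned for KCNQ1 rather than KCNQ2 modulators; signal is max minus min fluorescence divided by baseline after thallium stimulus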). The note with it: FluxOR thallium flux fluorescence, at 10 µM; active compounds read high, scaled: buffer 0, activator control 100.
The target of experiment [4] is Potassium voltage-gated channel subfamily KQT member 1 (Homo sapiens) (UniProt P51787). In words: KCNQ1 channel current potentiators, confirmation, orthogonal assay for KCNQ1 potentiator project, IonWorks patch clamp, KCNQ1-CHO cells (AID 493184;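 active = current rise at least 3 SD above the untreated control mean in each of two repeat wells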). The note with it: automated patch clamp current, at 10 µM; active compounds read high. In short, it runs like this:
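Material: KCNQ1-expressing CHO cells; doses: 10 µM final, single point; probe or stimulus: voltage step from -90 mV holding to +40 mV, 2,000 ms; signal: automated voltage clamp, amphotericin B perforated patch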

Sequence of Potassium voltage-gated channel subfamily KQT member 2 (Rattus norvegicus) (O88943 whole entry, looked up): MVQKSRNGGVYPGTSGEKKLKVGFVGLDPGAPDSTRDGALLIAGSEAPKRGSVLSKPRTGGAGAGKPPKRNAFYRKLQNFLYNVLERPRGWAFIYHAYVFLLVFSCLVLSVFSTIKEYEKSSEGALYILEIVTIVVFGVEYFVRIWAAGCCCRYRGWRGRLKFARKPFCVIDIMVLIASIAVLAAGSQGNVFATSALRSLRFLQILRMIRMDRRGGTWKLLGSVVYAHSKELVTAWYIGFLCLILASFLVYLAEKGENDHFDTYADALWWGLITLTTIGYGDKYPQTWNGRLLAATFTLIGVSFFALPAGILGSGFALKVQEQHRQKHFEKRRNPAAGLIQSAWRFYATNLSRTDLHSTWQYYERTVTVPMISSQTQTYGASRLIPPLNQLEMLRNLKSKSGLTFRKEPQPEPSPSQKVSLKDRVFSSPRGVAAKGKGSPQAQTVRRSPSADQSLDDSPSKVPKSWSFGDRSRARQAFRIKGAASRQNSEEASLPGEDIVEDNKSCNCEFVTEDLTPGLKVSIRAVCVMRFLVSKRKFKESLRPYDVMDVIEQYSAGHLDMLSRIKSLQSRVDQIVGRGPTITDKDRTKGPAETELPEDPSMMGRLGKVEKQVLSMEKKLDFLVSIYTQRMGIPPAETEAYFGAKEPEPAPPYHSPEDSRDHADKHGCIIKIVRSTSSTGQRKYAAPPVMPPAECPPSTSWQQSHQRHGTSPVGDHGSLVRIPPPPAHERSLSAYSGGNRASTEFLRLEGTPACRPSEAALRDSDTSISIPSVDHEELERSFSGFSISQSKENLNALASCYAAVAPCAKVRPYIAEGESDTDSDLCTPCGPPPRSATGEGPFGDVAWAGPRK
Sequence of Potassium voltage-gated channel subfamily KQT member 1 (Homo sapiens) (P51787 whole entry, looked up): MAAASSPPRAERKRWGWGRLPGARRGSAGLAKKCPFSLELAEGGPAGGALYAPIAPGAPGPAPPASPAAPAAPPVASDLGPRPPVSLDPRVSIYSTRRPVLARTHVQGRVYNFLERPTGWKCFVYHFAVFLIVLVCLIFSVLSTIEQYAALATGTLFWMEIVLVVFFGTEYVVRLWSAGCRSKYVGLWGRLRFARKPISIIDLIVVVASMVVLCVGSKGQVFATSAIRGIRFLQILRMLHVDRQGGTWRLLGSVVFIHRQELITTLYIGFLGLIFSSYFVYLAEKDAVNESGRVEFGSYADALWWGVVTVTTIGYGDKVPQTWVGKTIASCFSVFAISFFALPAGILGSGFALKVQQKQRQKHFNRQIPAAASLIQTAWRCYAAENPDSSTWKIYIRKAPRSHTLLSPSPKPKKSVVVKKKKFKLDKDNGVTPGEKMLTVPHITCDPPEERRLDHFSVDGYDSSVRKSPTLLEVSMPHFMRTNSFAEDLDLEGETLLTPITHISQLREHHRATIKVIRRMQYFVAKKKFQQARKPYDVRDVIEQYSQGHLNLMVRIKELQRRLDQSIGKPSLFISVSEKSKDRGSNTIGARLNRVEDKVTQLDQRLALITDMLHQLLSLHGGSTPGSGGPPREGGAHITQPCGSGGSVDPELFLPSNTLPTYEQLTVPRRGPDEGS

Turning to `COc1ccc(NC(=O)[C@@H]2CC=C[C@@H]3CCN(C4CCCCC4)C(=O)[C@@H]32)cc1`, the outcome in experiment [1], in experiment [2], in experiment [3] and in experiment [4] was inactive.
`COc1ccc(N(Cc2ccccc2)S(=O)(=O)c2cccc(C(=O)O)c2)cc1`: the outcome in experiment [1], in experiment [2], in experiment [3] and in experiment [4] was inactive.
For `CS(=O)(=O)NN1C(=O)c2ccccc2NC1c1ccccc1F` (stereo unspecified), the activation in experiment [1] was 143% (active). In addition, the potentiation in experiment [2] is 32.5% (active). Further, the outcome in experiment [3] and in experiment [4] was inactive.
Turning to `CC/C(=N\NC(=S)Nc1cccc(C)c1)c1ccccc1`, the outcome in experiment [1] and in experiment [4] was inactive. For the same compound, the potentiation in experiment [2] is 104% (active); in experiment [3], 216% (active).
As to `CC(C)c1ccc(/C=C2\SC(N3CCOCC3)=NC2=O)cc1`, the result in experiment [1], in experiment [2] and in experiment [4] was inactive. In addition, the potentiation in experiment [3] is 146% (active).
Turning to `CN(Cc1nccs1)C(=O)c1ccc(OC2CCN(Cc3ccccn3)CC2)cc1`, the result in experiment [1], in experiment [2], in experiment [3] and in experiment [4] was inactive.
Take `COc1cccc2sc(N(CCCN(C)C)C(=O)c3ccc(S(=O)(=O)N4CCCc5ccccc54)cc3)nc12`: the result in experiment [1], in experiment [2], in experiment [3] and in experiment [4] was inactive.
On to `CC12CCC(C(=O)N(CSC(=S)N/N=C\c3ccccc3Cl)C1=O)C2(C)C` (stereo unspecified), for which the activation in experiment [1] is 178% (active). Further, the potentiation in experiment [2] was 47% (active); in experiment [3], 152% (active). In experiment [4], the result was inactive.
On to `CN1C=CC=C/C1=C1\SC(=S)N(Cc2ccccc2)C1=O`, for which the result in experiment [1], in experiment [2], in experiment [3] and in experiment [4] was inactive.
On to `CCn1c(=S)[nH]c2c(c1=O)C(C)(C)Cc1ccccc1-2`, for which the activation in experiment [1] was 150% (active). For the same compound, the result in experiment [2], in experiment [3] and in experiment [4] was inactive.
Turning to `CCCCn1c(=S)[nH]c2ccccc2c1=O`, in experiment [1], the activation is 160% (active). In addition, the potentiation in experiment [2] is 50.5% (active); in experiment [3], 187% (active). Also, in experiment [4], the outcome was inactive.
With `Cc1ccc(NC(=O)CN(C)C(=O)CCOc2ccccc2C)cc1`, the outcome in experiment [1], in experiment [2], in experiment [3] and in experiment [4] was inactive.
As for `O=C(O)CCC(=O)Nc1ccc(S(=O)(=O)c2ccc(NC(=O)CCC(=O)O)cc2)cc1`, the outcome in experiment [1], in experiment [2], in experiment [3] and in experiment [4] was inactive.
Turning to `Cc1cc(/C=N\NC(=O)CC(=O)NC2CCCCC2)c(C)n1-c1cccc(Cl)c1Cl`, the outcome in experiment [1], in experiment [2] and in experiment [4] was inactive. For the same compound, in experiment [3], the potentiation was 153% (active).
For the compound `COc1ccc(OCC(=O)Nc2cccc(C(C)=O)c2)cc1`, the outcome in experiment [1], in experiment [2], in experiment [3] and in experiment [4] was inactive.
As to `CCC1CCC2(CC1)NNC(=S)NN2`, the result in experiment [1], in experiment [2], in experiment [3] and in experiment [4] was inactive.
Regarding `O=C(Nc1nc2c(F)cc(F)cc2s1)C1COc2ccccc2O1` (stereo unspecified), in experiment [1], the activation is 142% (active). Further, the figures for the potentiation in experiment [2] and in experiment [3] were 68.5% (active) and 194% (active), respectively. Besides, the result in experiment [4] was inactive.
As for `Cc1ccc(C)c(NC(=S)N(Cc2ccco2)C(C)c2cccs2)c1` (stereo unspecified), the outcome in experiment [1], in experiment [2], in experiment [3] and in experiment [4] was inactive.
As to `CC1(C)CC[C@]2(C(=O)O)CC[C@]3(C)C(=CCC4[C@@]5(C)CC[C@H](O)C(C)(C)C5[C@H](O)C[C@]43C)[C@@H]2C1` (stereo partly specified), the activation in experiment [1] was 184% (active). Also, the figures for the potentiation in experiment [2] and in experiment [3] were 40.5% (active) and 182% (active), respectively. For the same compound, the result in experiment [4] was inactive.
With `O=C(CN1CCCC1)Nc1ccc2c(c1)CCC2`, the result in experiment [1], in experiment [2], in experiment [3] and in experiment [4] was inactive.
In the case of `Cc1ccc(OCC(=O)NC(=S)Nc2ccc(Br)cn2)cc1`, the outcome in experiment [1], in experiment [3] and in experiment [4] was inactive. Also, the potentiation in experiment [2] is 19.5% (active).
As for `O=C(NC(=S)Nc1ccccc1Cl)c1cncc(Br)c1`, the result in experiment [1], in experiment [2], in experiment [3] and in experiment [4] was inactive.
As for `NC(=O)COC(=O)c1ccccc1Nc1ccc(SC(F)F)cc1`, the result in experiment [1] and in experiment [4] was inactive. The potentiation is 26% (active) in experiment [2] and 147% (active) in experiment [3].
On to `CCN(c1ccccc1)S(=O)(=O)c1ccc(NC(=O)c2nc(S(C)(=O)=O)ncc2Cl)cc1`, for which the result in experiment [1], in experiment [2] and in experiment [4] was inactive. Also, in experiment [3], the potentiation is 156% (active).
As to `CSc1ccccc1NC(=O)c1ccc2c(c1)CCN2S(C)(=O)=O`, the result in experiment [1], in experiment [2], in experiment [3] and in experiment [4] was inactive.
Consider `O=C(CC1(O)C(=O)N(C/C=C/c2ccccc2)c2ccccc21)c1ccccn1` (stereo unspecified), for which the result in experiment [1], in experiment [2], in experiment [3] and in experiment [4] was inactive.
With `C/C(=N\NS(=O)(=O)c1ccc(Br)cc1)c1cccs1`, the result in experiment [1], in experiment [2], in experiment [3] and in experiment [4] was inactive.
As for `Cn1c(=O)c2c(SC3CCCC3)nc(C3CC3)nc2n(C)c1=O`, the result in experiment [1], in experiment [2], in experiment [3] and in experiment [4] was inactive.
For the compound `Cc1ccc(C)c(N2CCN(C(=O)CCS(=O)(=O)c3ccc4c(c3)NC(=O)CO4)CC2)c1`, the result in experiment [1], in experiment [2], in experiment [3] and in experiment [4] was inactive.
